ChEMBL document CHEMBL3877264, “Quinolidene-rhodanine conjugates: Facile synthesis and biological evaluation” (Eur J Med Chem, 2017)
Values after ≈ are worked out from the molar mass of the structure shown.

Legend:
[1] = test system: Mycobacterium tuberculosis; assay: Growth inhibition of Mycobacterium tuberculosis H37Ra ATCC 25177 at active stage at 6.25 ug/ml measured after 8 days by XTT dye based two fold dilution method relative to control; format: functional; settings: H37Ra ATCC 25177, 192 h, read-out: GI
Outline: (§1)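 MTB H37Ra was grown in Dubos medium, then exposed in Mycobacterium pheli minimal medium (pH 6.6) to compounds dissolved in DMSO. The assay ended on day 8 (active) or day 12 (dormant). Viable cells were measured by XTT reduction menadione assay at 470 nm, blank-corrected, relative to vehicle control. Triplicates were expressed as mean ± SD. MIC came from dose-response curves.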

[2] = test system: Mycobacterium tuberculosis; assay: Growth inhibition of Mycobacterium bovis BCG ATCC 35743 at dormant stage at 30 ug/ml measured after 12 days by nitrate reductase dye based two fold dilution method relative to control; format: functional; settings: BCG str. ATCC 35743, 288 h, read-out: GI
Outline: (§2)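 M. bovis BCG was grown in Dubos medium and assayed in Mycobacterium pheli minimal medium (pH 6.6), with compounds from DMSO stocks. Incubation lasted 8 days for active and 12 days for dormant cultures. Viability was read by nitrate reductase at 540 nm against cell-free blanks, with vehicle set as 100% growth. Primary screen was at 30, 10 and 3 µg/ml, in triplicate, mean ± SD. MIC was taken from dose-response curves.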

[3] = test system: Escherichia coli; assay: Growth inhibition of Escherichia coli NCIM 2688 at 3 ug/ml measured after 8 hrs relative to control; format: functional; settings: NCIM 2688, 8 h, read-out: GI
Outline: (§3)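 Bacteria grown in LB at 37 °C and 180 rpm to OD 1. Compounds added to wells, then 0.1% inoculum of 1 OD culture (620 nm). Growth read as OD at 620 nm after 8 h for gram-negative and after 12 h for gram-positive strains.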

[4] = test system: Mycobacterium tuberculosis; assay: Growth inhibition of Mycobacterium bovis BCG ATCC 35743 at dormant stage at 10 ug/ml measured after 12 days by nitrate reductase dye based two fold dilution method relative to control; format: functional; settings: BCG str. ATCC 35743, 288 h, read-out: GI; outline: as §2
[5] = Selectivity index, ratio of GI50 for human PANC1 cells to MIC for Mycobacterium tuberculosis H37Ra ATCC 25177 at dormant stage; format: toxicity, cell-based, PANC-1; settings: read-out: Selectivity Index
Outline: (§4)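 SI is the cell-line GI50 divided by the dormant-stage mycobacterial MIC. […] THP-1 macrophages were PMA-differentiated for 24 h.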

[6] = Cytotoxicity against human THP1 cells measured after 48 hrs by MTT assay; format: toxicity, cell-based, THP-1
Outline: (§5)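 MTT assay with 48 h compound exposure. THP-1 macrophages made by 24 h PMA treatment. Each concentration tested in triplicate in one experiment. % cytotoxicity = (control−test)/(control−blank)×100, with control = cells + DMSO and blank = medium without cells. IC50 from % survival versus concentration plots.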

[7] = test system: Mycobacterium tuberculosis; assay: Growth inhibition of Mycobacterium tuberculosis H37Ra ATCC 25177 at dormant stage at 0.78 ug/ml measured after 12 days by XTT dye based two fold dilution method relative to control; format: functional; settings: H37Ra ATCC 25177, 288 h, read-out: GI; outline: as §1
[8] = test system: Pseudomonas fluorescens; assay: Growth inhibition of Pseudomonas fluorescens NCIM 2036 at 10 ug/ml measured after 8 hrs relative to control; format: functional; settings: NCIM 2036, 8 h, read-out: GI; outline: as §3
[9] = test system: Escherichia coli; assay: Antibacterial activity against Escherichia coli NCIM 2688 measured after 8 hrs; format: functional; settings: NCIM 2688, 8 h; outline: as §3
[10] = Antifungal activity against Cryptococcus neoformans NCIM 576 by standard agar method; format: functional
Outline: (§6)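 MICs determined by standard agar method; DMSO as solvent control.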

[11] = test system: Mycobacterium tuberculosis; assay: Growth inhibition of Mycobacterium tuberculosis H37Ra ATCC 25177 at dormant stage at 100 ug/ml measured after 12 days by XTT dye based two fold dilution method relative to control; format: functional; settings: H37Ra ATCC 25177, 288 h, read-out: GI; outline: as §1
[12] = test system: Mycobacterium tuberculosis; assay: Growth inhibition of Mycobacterium bovis BCG ATCC 35743 at dormant stage measured after 12 days by nitrate reductase dye based two fold dilution method; format: functional; settings: BCG str. ATCC 35743, 288 h; outline: as §2
[13] = Selectivity index, ratio of GI50 for […]-differentiated human THP1 cells to MIC for Mycobacterium tuberculosis H37Ra ATCC 25177 at dormant stage; format: toxicity, cell-based, THP-1; settings: read-out: Selectivity Index; outline: as §4
[14] = Selectivity index, ratio of GI50 for human HeLa cells to MIC for Mycobacterium tuberculosis H37Ra ATCC 25177 at dormant stage; format: toxicity, cell-based; settings: read-out: Selectivity Index; outline: as §4
[15] = Cytotoxicity against human THP1 cells assessed as growth inhibition at 100 ug/ml measured after 48 hrs by MTT assay relative to control; format: toxicity, cell-based, THP-1; settings: read-out: GI; outline: as §5
[16] = test system: Mycobacterium tuberculosis; assay: Growth inhibition of Mycobacterium tuberculosis H37Ra ATCC 25177 at active stage at 25 ug/ml measured after 8 days by XTT dye based two fold dilution method relative to control; format: functional; settings: H37Ra ATCC 25177, 192 h, read-out: GI; outline: as §1
[17] = Antifungal activity against Fusarium oxysporum NCIM 1332 by standard agar method; format: functional; outline: as §6
[18] = test system: Aspergillus niger; assay: Antifungal activity against Aspergillus niger NCIM 1196 by standard agar method; format: functional; outline: as §6
[19] = test system: Aspergillus flavus; assay: Antifungal activity against Aspergillus flavus NCIM 539 by standard agar method; format: functional; outline: as §6
[20] = test system: Mycobacterium tuberculosis; assay: Growth inhibition of Mycobacterium tuberculosis H37Ra ATCC 25177 at active stage at 100 ug/ml measured after 8 days by XTT dye based two fold dilution method relative to control; format: functional; settings: H37Ra ATCC 25177, 192 h, read-out: GI; outline: as §1
[21] = Cytotoxicity against human HeLa cells measured after 48 hrs by MTT assay; format: toxicity, cell-based
[22] = Selectivity index, ratio of GI50 for HUVEC to MIC for Mycobacterium tuberculosis H37Ra ATCC 25177 at dormant stage
[23] = test system: Mycobacterium tuberculosis; assay: Growth inhibition of Mycobacterium tuberculosis H37Ra ATCC 25177 at active stage at 12.5 ug/ml measured after 8 days by XTT dye based two fold dilution method relative to control; format: functional; settings: H37Ra ATCC 25177, 192 h, read-out: GI
[24] = test system: Mycobacterium tuberculosis; assay: Growth inhibition of Mycobacterium bovis BCG ATCC 35743 at dormant stage at 3 ug/ml measured after 12 days by nitrate reductase dye based two fold dilution method relative to control; format: functional; settings: BCG str. ATCC 35743, 288 h, read-out: GI; outline: as §2
[25] = test system: Staphylococcus aureus; assay: Antibacterial activity against of Staphylococcus aureus NCIM 2010 measured after 12 hrs; format: functional; settings: NCIM 2010, 12 h; outline: as §3
[26] = test system: Mycobacterium tuberculosis; assay: Growth inhibition of Mycobacterium bovis BCG ATCC 35743 at dormant stage at 100 ug/ml measured after 12 days by nitrate reductase dye based two fold dilution method relative to control; format: functional; settings: BCG str. ATCC 35743, 288 h, read-out: GI; outline: as §2
[27] = test system: Mycobacterium tuberculosis; assay: Growth inhibition of Mycobacterium bovis BCG ATCC 35743 at active stage at 50 ug/ml measured after 8 days by nitrate reductase dye based two fold dilution method relative to control; format: functional; settings: BCG str. ATCC 35743, 192 h, read-out: GI
[28] = test system: Mycobacterium tuberculosis; assay: Growth inhibition of Mycobacterium bovis BCG ATCC 35743 at active stage at 1.56 ug/ml measured after 8 days by nitrate reductase dye based two fold dilution method relative to control; format: functional; settings: BCG str. ATCC 35743, 192 h, read-out: GI; outline: as §2
[29] = test system: Mycobacterium tuberculosis; assay: Growth inhibition of Mycobacterium bovis BCG ATCC 35743 at active stage at 3.13 ug/ml measured after 8 days by nitrate reductase dye based two fold dilution method relative to control; format: functional; settings: BCG str. ATCC 35743, 192 h, read-out: GI; outline: as §2
[30] = test system: Mycobacterium tuberculosis; assay: Growth inhibition of Mycobacterium bovis BCG ATCC 35743 at dormant stage at 6.25 ug/ml measured after 12 days by nitrate reductase dye based two fold dilution method relative to control; format: functional; settings: BCG str. ATCC 35743, 288 h, read-out: GI; outline: as §2

Compound	inhibition of growth at 6.25 µg/mL [1]	inhibition of growth at 30 µg/mL [2]	inhibition of growth at 3 µg/mL [3]	inhibition of growth at 10 µg/mL [4]	selectivity ratio [5]	GI50 at 48 h [6]	inhibition of growth at 0.78 µg/mL [7]	inhibition of growth at 10 µg/mL [8]	MIC [9]	MIC [10]	inhibition of growth at 100 µg/mL [11]	IC50 [12]	IC90 [12]	selectivity ratio [13]	selectivity ratio [14]	inhibition at 48 h, 100 ug/ml [15]	inhibition of growth at 25 µg/mL [16]	MIC [17]	MIC [18]	MIC [19]	other results
Cc1cccc2cc(/C=C3\SC(=S)N(CC(=O)O)C3=O)c(Cl)nc12	12.9%	70%	8.28%	31.6%	5	> 100 µg/mL	-43.4%	21.3%	> 30 µg/mL	150 µg/mL (≈ 396 µM)	100%	> 30 µg/mL	> 30 µg/mL	5	5	32.3%	93.4%	175 µg/mL (≈ 462 µM)	200 µg/mL (≈ 528 µM)	100 µg/mL (≈ 264 µM)	inhibition of growth at 100 µg/mL [20]: 98.5%; GI50 at 48 h [21]: > 100 µg/mL; Selectivity Index [22]: 5; inhibition of growth at 12.5 µg/mL [23]: 22%; inhibition of growth at 3 µg/mL [24]: 22.7%; MIC [25]: > 30 µg/mL
O=C1NC(=S)S/C1=C\c1cc2cc(F)ccc2nc1Cl	96.2%	76.5%	18.9%	16.9%	5.6	> 100 µg/mL	-24.1%	54.6%	> 30 µg/mL	25 µg/mL (≈ 77 µM)	97.3%	3.9 µg/mL (≈ 12 µM)	5.2 µg/mL (≈ 16 µM)	5.6	5.6	26.3%	101%	25 µg/mL (≈ 77 µM)	25 µg/mL (≈ 77 µM)	12.5 µg/mL (≈ 38.5 µM)	inhibition of growth at 100 µg/mL [26]: 98.5%; inhibition of growth at 50 µg/mL [27]: 99%; inhibition of growth at 1.56 µg/mL [28]: -13.2%; inhibition of growth at 3.13 µg/mL [29]: 71.3%; inhibition of growth at 100 µg/mL [20]: 101%; GI50 at 48 h [21]: > 100 µg/mL; Selectivity Index [22]: 5.6; inhibition of growth at 12.5 µg/mL [23]: 99.9%; inhibition of growth at 6.25 µg/mL [30]: 100%; inhibition of growth at 3 µg/mL [24]: 0.38%; MIC [25]: 22.6 µg/mL (≈ 69.7 µM)
O=C1NC(=S)S/C1=C\c1cc2cc(Cl)ccc2nc1Cl	102%	99.2%	106%	99.6%	15.6	> 100 µg/mL	-27.1%	101%	2.44 µg/mL (≈ 7.15 µM)	100 µg/mL (≈ 293 µM)	85.4%	1.3 µg/mL (≈ 3.81 µM)	2.2 µg/mL (≈ 6.45 µM)	15.6	15.6	28.7%	100%	100 µg/mL (≈ 293 µM)	150 µg/mL (≈ 440 µM)	125 µg/mL (≈ 366 µM)	inhibition of growth at 100 µg/mL [26]: 98.7%; inhibition of growth at 50 µg/mL [27]: 99.7%; inhibition of growth at 1.56 µg/mL [28]: 86.2%; inhibition of growth at 3.13 µg/mL [29]: 98.9%; inhibition of growth at 100 µg/mL [20]: 92.7%; GI50 at 48 h [21]: > 100 µg/mL; Selectivity Index [22]: 15.6; inhibition of growth at 12.5 µg/mL [23]: 99.3%; inhibition of growth at 6.25 µg/mL [30]: 101%; inhibition of growth at 3 µg/mL [24]: 99.8%; MIC [25]: 2.55 µg/mL (≈ 7.47 µM)
